Assay results from ChEMBL document CHEMBL5550111, “Design, synthesis and biological evaluation of aryloxy thiophosphoramidate triesters of anticancer nucleoside analogues” (Bioorg Med Chem, 2024).

Legend:
PANC-1 [1] = test: Cytotoxicity against human PANC-1 cells assessed as inhibition of cell viability incubated for 72 hrs by MTS assay; format: functional, cell-based; conditions: PANC-1, 72 h
How it was run: (§1)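 Cells seeded at 0.5 to 100 × 10^3 per well the day before treatment, then exposed for 72 h to 9 serial concentrations (3.16-fold dilutions, top 198 μM), in duplicate. MTS added for a final 4 h at 37 °C and absorbance read. IC50 is the concentration giving 50% loss of viability. MI% is the maximum inhibition over the tested range.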

PANC-1 [2] = test: Cytotoxicity against human PANC-1 cells assessed as maximum inhibition of cell viability upto 198 uM incubated for 72 hrs by MTS assay relative to control; format: functional; conditions: up to 198 µM
How it was run: (§2)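 Cells seeded at 0.5 to 100 × 10^3 per well the day before drug addition, then exposed to compound for 72 h. MTS added afterwards, with a further 4 h at 37 °C, and absorbance read. Tested in duplicate at 9 serial 3.16-fold dilutions, top concentration 198 μM. MI% is the maximum inhibition of viability across the tested range.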

MIA PaCa-2 [3] = test: Cytotoxicity against human MIA PaCa-2 cells assessed as inhibition of cell viability incubated for 72 hrs by MTS assay; format: functional, cell-based; conditions: MIA PaCa-2, 72 h; how it was run: as §1
MIA PaCa-2 [4] = test: Cytotoxicity against human MIA PaCa-2 cells assessed as maximum inhibition of cell viability upto 198 uM incubated for 72 hrs by MTS assay relative to control; format: functional; conditions: up to 198 µM; how it was run: as §2
BXPC-3 [5] = test: Cytotoxicity against human BXPC-3 cells assessed as inhibition of cell viability incubated for 72 hrs by MTS assay; format: functional, cell-based; conditions: BXPC-3, 72 h; how it was run: as §1
BXPC-3 [6] = test: Cytotoxicity against human BXPC-3 cells assessed as maximum inhibition of cell viability upto 198 uM incubated for 72 hrs by MTS assay relative to control; format: functional; conditions: up to 198 µM; how it was run: as §2
RT112/84 [7] = test: Cytotoxicity against human RT112/84 cells assessed as inhibition of cell viability incubated for 72 hrs by MTS assay; format: functional, cell-based; conditions: RT112/84, 72 h; how it was run: as §1
RT112/84 [8] = test: Cytotoxicity against human RT112/84 cells assessed as maximum inhibition of cell viability upto 198 uM incubated for 72 hrs by MTS assay relative to control; format: functional; conditions: up to 198 µM; how it was run: as §2
[9] = Cytotoxicity against human T24/83 cells assessed as inhibition of cell viability incubated for 72 hrs by MTS assay; format: functional, cell-based; conditions: T24/83, 72 h; how it was run: as §1
[10] = Cytotoxicity against human T24/83 cells assessed as maximum inhibition of cell viability upto 198 uM incubated for 72 hrs by MTS assay relative to control; format: functional; conditions: up to 198 µM; how it was run: as §2
5637 [11] = test: Cytotoxicity against human 5637 cells assessed as inhibition of cell viability incubated for 72 hrs by MTS assay; format: functional, cell-based; conditions: Homo sapiens, 5637, 72 h; how it was run: as §1
5637 [12] = test: Cytotoxicity against human 5637 cells assessed as maximum inhibition of cell viability upto 198 uM incubated for 72 hrs by MTS assay relative to control; format: functional; conditions: up to 198 µM; how it was run: as §2
PC-3 [13] = test: Cytotoxicity against human PC-3 cells assessed as inhibition of cell viability incubated for 72 hrs by MTS assay; format: functional, cell-based; conditions: PC-3, 72 h; how it was run: as §1
PC-3 [14] = test: Cytotoxicity against human PC-3 cells assessed as maximum inhibition of cell viability upto 198 uM incubated for 72 hrs by MTS assay relative to control; format: functional; conditions: up to 198 µM; how it was run: as §2
HT-29 [15] = test: Cytotoxicity against human HT-29 cells assessed as inhibition of cell viability incubated for 72 hrs by MTS assay; format: functional, cell-based; conditions: HT-29, 72 h; how it was run: as §1
HT-29 [16] = test: Cytotoxicity against human HT-29 cells assessed as maximum inhibition of cell viability upto 198 uM incubated for 72 hrs by MTS assay relative to control; format: functional; conditions: up to 198 µM; how it was run: as §2
COLO 205 [17] = test: Cytotoxicity against human COLO 205 cells assessed as inhibition of cell viability incubated for 72 hrs by MTS assay; format: functional, cell-based; conditions: COLO 205, 72 h; how it was run: as §1
COLO 205 [18] = test: Cytotoxicity against human COLO 205 cells assessed as maximum inhibition of cell viability upto 198 uM incubated for 72 hrs by MTS assay relative to control; format: functional; conditions: up to 198 µM; how it was run: as §2
MDA-MB-231 = test: Cytotoxicity against human MDA-MB-231 cells assessed as maximum inhibition of cell viability upto 198 uM incubated for 72 hrs by MTS assay relative to control; format: functional; conditions: up to 198 µM; how it was run: as §2
MCF7 = test: Cytotoxicity against human MCF7 cells assessed as maximum inhibition of cell viability upto 198 uM incubated for 72 hrs by MTS assay relative to control; format: functional; conditions: up to 198 µM; how it was run: as §2
A2780 [19] = test: Cytotoxicity against human A2780 cells assessed as inhibition of cell viability incubated for 72 hrs by MTS assay; format: functional, cell-based; conditions: A2780, 72 h; how it was run: as §1
A2780 [20] = test: Cytotoxicity against human A2780 cells assessed as maximum inhibition of cell viability upto 198 uM incubated for 72 hrs by MTS assay relative to control; format: functional; conditions: up to 198 µM; how it was run: as §2
OVCAR-3 [21] = test: Cytotoxicity against human OVCAR-3 cells assessed as inhibition of cell viability incubated for 72 hrs by MTS assay; format: functional, cell-based; conditions: OVCAR-3, 72 h; how it was run: as §1
OVCAR-3 [22] = test: Cytotoxicity against human OVCAR-3 cells assessed as maximum inhibition of cell viability upto 198 uM incubated for 72 hrs by MTS assay relative to control; format: functional; conditions: up to 198 µM; how it was run: as §2
SK-MES-1 [23] = test: Cytotoxicity against human SK-MES-1 cells assessed as inhibition of cell viability incubated for 72 hrs by MTS assay; format: functional, cell-based; conditions: SK-MES-1, 72 h; how it was run: as §1
SK-MES-1 [24] = test: Cytotoxicity against human SK-MES-1 cells assessed as maximum inhibition of cell viability upto 198 uM incubated for 72 hrs by MTS assay relative to control; format: functional; conditions: up to 198 µM; how it was run: as §2
NCI-H1975 = test: Cytotoxicity against human NCI-H1975 cells assessed as maximum inhibition of cell viability upto 198 uM incubated for 72 hrs by MTS assay relative to control; format: functional; conditions: up to 198 µM; how it was run: as §2
A498 [25] = test: Cytotoxicity against human A498 cells assessed as inhibition of cell viability incubated for 72 hrs by MTS assay; format: functional, cell-based; conditions: A498, 72 h; how it was run: as §1
A498 [26] = test: Cytotoxicity against human A498 cells assessed as maximum inhibition of cell viability upto 198 uM incubated for 72 hrs by MTS assay relative to control; format: functional; conditions: up to 198 µM; how it was run: as §2
[27] = Cytotoxicity against human ACHN-luc2 cells assessed as inhibition of cell viability incubated for 72 hrs by MTS assay; format: functional, cell-based; conditions: ACHN-luc2, 72 h; how it was run: as §1
[28] = Cytotoxicity against human ACHN-luc2 cells assessed as maximum inhibition of cell viability upto 198 uM incubated for 72 hrs by MTS assay relative to control; format: functional; conditions: up to 198 µM; how it was run: as §2
CAKI-2 [29] = test: Cytotoxicity against human CAKI-2 cells assessed as inhibition of cell viability incubated for 72 hrs by MTS assay; format: functional, cell-based; conditions: CAKI-2, 72 h; how it was run: as §1
CAKI-2 [30] = test: Cytotoxicity against human CAKI-2 cells assessed as maximum inhibition of cell viability upto 198 uM incubated for 72 hrs by MTS assay relative to control; format: functional; conditions: up to 198 µM; how it was run: as §2
HepG2 [31] = test: Cytotoxicity against human HepG2 cells assessed as inhibition of cell viability incubated for 72 hrs by MTS assay; format: functional, cell-based; conditions: HepG2, 72 h; how it was run: as §1
HepG2 [32] = test: Cytotoxicity against human HepG2 cells assessed as maximum inhibition of cell viability upto 198 uM incubated for 72 hrs by MTS assay relative to control; format: functional; conditions: up to 198 µM; how it was run: as §2
RL [33] = test: Cytotoxicity against human RL cells assessed as inhibition of cell viability incubated for 72 hrs by MTS assay; format: functional, cell-based; how it was run: as §1
RL [34] = test: Cytotoxicity against human RL cells assessed as maximum inhibition of cell viability upto 198 uM incubated for 72 hrs by MTS assay relative to control; format: functional; conditions: up to 198 µM; how it was run: as §2
RPMI-8226 [35] = test: Cytotoxicity against human RPMI-8226 cells assessed as inhibition of cell viability incubated for 72 hrs by MTS assay; format: functional, cell-based; conditions: RPMI-8226, 72 h; how it was run: as §1
RPMI-8226 [36] = test: Cytotoxicity against human RPMI-8226 cells assessed as maximum inhibition of cell viability upto 198 uM incubated for 72 hrs by MTS assay relative to control; format: functional; conditions: up to 198 µM; how it was run: as §2
K562 [37] = test: Cytotoxicity against human K562 cells assessed as inhibition of cell viability incubated for 72 hrs by MTS assay; format: functional, cell-based; conditions: K562, 72 h; how it was run: as §1
K562 [38] = test: Cytotoxicity against human K562 cells assessed as maximum inhibition of cell viability upto 198 uM incubated for 72 hrs by MTS assay relative to control; format: functional; conditions: up to 198 µM; how it was run: as §2
KG-1 [39] = test: Cytotoxicity against human KG-1 cells assessed as inhibition of cell viability incubated for 72 hrs by MTS assay; format: functional, cell-based; conditions: KG-1, 72 h; how it was run: as §1
KG-1 [40] = test: Cytotoxicity against human KG-1 cells assessed as maximum inhibition of cell viability upto 198 uM incubated for 72 hrs by MTS assay relative to control; format: functional; conditions: up to 198 µM; how it was run: as §2
HL-60 [41] = test: Cytotoxicity against human HL-60 cells assessed as inhibition of cell viability incubated for 72 hrs by MTS assay; format: functional, cell-based; conditions: HL-60, 72 h; how it was run: as §1
HL-60 [42] = test: Cytotoxicity against human HL-60 cells assessed as maximum inhibition of cell viability upto 198 uM incubated for 72 hrs by MTS assay relative to control; format: functional; conditions: up to 198 µM; how it was run: as §2
MOLT-4 [43] = test: Cytotoxicity against human MOLT-4 cells assessed as inhibition of cell viability incubated for 72 hrs by MTS assay; format: functional, cell-based; conditions: MOLT-4, 72 h; how it was run: as §1
MOLT-4 [44] = test: Cytotoxicity against human MOLT-4 cells assessed as maximum inhibition of cell viability upto 198 uM incubated for 72 hrs by MTS assay relative to control; format: functional; conditions: up to 198 µM; how it was run: as §2

CC(=O)O[C@H]1C(=O)[C@@]2(C)[C@H]([C@H](OC(=O)c3ccccc3)[C@]3(O)C[C@H](OC(=O)[C@H](O)[C@@H](NC(=O)c4ccccc4)c4ccccc4)C(C)=C1C3(C)C)[C@]1(OC(C)=O)CO[C@@H]1C[C@@H]2O [PACLITAXEL]
IC50 (PANC-1 [1]): 3 nM | Imax (PANC-1 [2]): 56% | IC50 (MIA PaCa-2 [3]): 3 nM | Imax (MIA PaCa-2 [4]): 83% | IC50 (BXPC-3 [5]): 5 nM | Imax (BXPC-3 [6]): 85% | IC50 (RT112/84 [7]): 10 nM | Imax (RT112/84 [8]): 77% | IC50 [9]: 4 nM | Imax [10]: 97% | IC50 5637 [11]: 2 nM | Imax 5637 [12]: 95% | IC50 (PC-3 [13]): 10 nM | Imax (PC-3 [14]): 62% | IC50 (HT-29 [15]): 30 nM | Imax (HT-29 [16]): 79% | IC50 (COLO 205 [17]): 10 nM | Imax (COLO 205 [18]): 90% | Imax (MDA-MB-231): 70% | Imax (MCF7): 75% | IC50 (A2780 [19]): 8 nM | Imax (A2780 [20]): 72% | IC50 (OVCAR-3 [21]): 4 nM | Imax (OVCAR-3 [22]): 59% | IC50 (SK-MES-1 [23]): 10 nM | Imax (SK-MES-1 [24]): 77% | Imax (NCI-H1975): 75% | IC50 (A498 [25]): 20 nM | Imax (A498 [26]): 74% | IC50 [27]: 20 nM | Imax [28]: 47% | IC50 (CAKI-2 [29]): 10 nM | Imax (CAKI-2 [30]): 78% | IC50 (HepG2 [31]): 60 nM | Imax (HepG2 [32]): 54% | IC50 (RL [33]): 7 nM | Imax (RL [34]): 63% | IC50 (RPMI-8226 [35]): 2 nM | Imax (RPMI-8226 [36]): 95% | IC50 (K562 [37]): 13 nM | Imax (K562 [38]): 87% | IC50 (KG-1 [39]): 68 nM | Imax (KG-1 [40]): 79% | IC50 (HL-60 [41]): 12 nM | Imax (HL-60 [42]): 97% | IC50 (MOLT-4 [43]): 4 nM | Imax (MOLT-4 [44]): 99%
